Laboratory results as given in ChEMBL document CHEMBL5724801, “EUbOPEN Chemogenomics Library - Multiplex” (2024).
“And” between values parts separate entries of the source, which are not always exact repeats. Identical values can stand only once.

Test system: HEK-293T
Assay: Multiplex assay against HEK293T
Type: toxicity, cell-based
Settings: human
Method in brief: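 Cells were classed with CellPathfinder machine-learning gating, first as Hoechst high-intensity objects or normal cells, then (normal cells) as healthy, pyknosed or fragmented nuclei, and finally (pyknosed cells) as mitotic or apoptotic. Staining of live cells at seeding used Hoechst33342, BioTracker Green Microtubule Cytoskeleton Dye, MitoTracker Red and Annexin V Alexa Fluor 680, with imaging on a CQ1 microscope at 37°C and 5% CO2 after compound addition. Tubulin, mitochondrial-mass and membrane-permeability phenotypes are per cents of healthy-nucleus cells.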

[1] = 12 h, 1 µM, compound concentration 1 uM
[2] = 12 h, 10 µM, compound concentration 10 uM
[3] = 24 h, 1 µM, compound concentration 1 uM
[4] = 24 h, 10 µM, compound concentration 10 uM
[5] = 48 h, 1 µM, compound concentration 1 uM
[6] = 48 h, 10 µM, compound concentration 10 uM

## CC(=O)NCC(=O)N1[C@@H]2CC[C@H]1c1ccc(Nc3ncc(C(F)(F)F)c(NC4CCC4)n3)cc12 [PF-03814735]
[1]
  Population Apoptotic (%): 13.45% and 7.26%
  Population Fragmented Nuclei (%): 1.8% and 4%
  Population Hoechst High Intensity Objects (%): 0.36% and 0%
  Population Membrane Permeable-Phenotype (%): 0% and 5%
  Population Mitochondria Different-Phenotype (%): 42.86% and 15%
  Population Mitotic Cells (%): 86.55% and 92.74%
  Population Normal (%): 99.64% and 100%
  Population Pyknosed Nuclei (%): 42.81% and 82.67%
  Total Cell Count: 279 and 150
[2]
  Population Apoptotic (%): 22.73% and 21.78%
  Population Fragmented Nuclei (%): 2.61% and 0.88%
  Population Hoechst High Intensity Objects (%): 0.65% and 0%
  Population Membrane Permeable-Phenotype (%): 0%
  Population Mitochondria Different-Phenotype (%): 27.87% and 27.27%
  Population Mitotic Cells (%): 77.27% and 78.22%
  Population Normal (%): 99.35% and 100%
  Population Pyknosed Nuclei (%): 57.52% and 89.38%
  Population Tubulin-Different-Phenotype (%): 75.41% and 45.45%
  Total Cell Count: 154 and 113
[3]
  Population Apoptotic (%): 21.25% and 13.04%
  Population Fragmented Nuclei (%): 1.47% and 2.07%
  Population Healthy Nuclei (%): 75.07% and 34.48%
  Population Hoechst High Intensity Objects (%): 0%
  Population Membrane Permeable-Phenotype (%): 0.78% and 4%
  Population Mitochondria Different-Phenotype (%): 20.31% and 10%
  Population Mitotic Cells (%): 78.75% and 86.96%
  Population Normal (%): 100%
  Population Pyknosed Nuclei (%): 23.46% and 63.45%
  Total Cell Count: 341 and 145
[4]
  Population Apoptotic (%): 65.09% and 50.43%
  Population Fragmented Nuclei (%): 0.99% and 0.8%
  Population Hoechst High Intensity Objects (%): 0%
  Population Membrane Permeable-Phenotype (%): 0%
  Population Mitochondria Different-Phenotype (%): 90.53% and 33.33%
  Population Mitotic Cells (%): 34.91% and 49.57%
  Population Normal (%): 100%
  Population Pyknosed Nuclei (%): 52.22% and 92%
  Total Cell Count: 203 and 125
[5]
  Population Apoptotic (%): 15.15% and 12.5%
  Population Fragmented Nuclei (%): 5.66% and 2.01%
  Population Healthy Nuclei (%): 86.88% and 71.14%
  Population Hoechst High Intensity Objects (%): 0%
  Population Membrane Permeable-Phenotype (%): 3.65% and 1.89%
  Population Mitotic Cells (%): 84.85% and 87.5%
  Population Normal (%): 100%
  Total Cell Count: 442 and 149
[6]
  Population Apoptotic (%): 68.24% and 37.78%
  Population Fragmented Nuclei (%): 2.53% and 2.44%
  Population Healthy Nuclei (%): 61.6% and 24.39%
  Population Hoechst High Intensity Objects (%): 0%
  Population Membrane Permeable-Phenotype (%): 0.68% and 0%
  Population Mitochondria Different-Phenotype (%): 97.95% and 76.67%
  Population Mitotic Cells (%): 31.76% and 62.22%
  Population Normal (%): 100%
  Population Pyknosed Nuclei (%): 35.86% and 73.17%
  Total Cell Count: 237 and 123

## CN(C)C/C=C/C(=O)Nc1ccc(C(=O)N2CCCC(Nc3ncc(Cl)c(-c4c[nH]c5ccccc45)n3)C2)cc1 (configuration not stated)
[1]
  Population Apoptotic (%): 46% and 63%
  Population Fragmented Nuclei (%): 8% and 6%
  Population Healthy Nuclei (%): 55% and 64%
  Population Hoechst High Intensity Objects (%): 30% and 23%
  Population Membrane Permeable-Phenotype (%): 0%
  Population Mitochondria Different-Phenotype (%): 87% and 89%
  Population Mitotic Cells (%): 53% and 36%
  Population Normal (%): 69% and 76%
  Population Pyknosed Nuclei (%): 35% and 29%
  Population Tubulin-Different-Phenotype (%): 69% and 70%
  Total Cell Count: 227 and 231
[2]
  Population Apoptotic (%): 62% and 77%
  Population Fragmented Nuclei (%): 12% and 7%
  Population Healthy Nuclei (%): 57% and 64%
  Population Hoechst High Intensity Objects (%): 35% and 29%
  Population Membrane Permeable-Phenotype (%): 0%
  Population Mitochondria Different-Phenotype (%): 95%
  Population Mitotic Cells (%): 37% and 22%
  Population Normal (%): 64% and 70%
  Population Pyknosed Nuclei (%): 30% and 28%
  Population Tubulin-Different-Phenotype (%): 79% and 81%
  Total Cell Count: 269 and 181
[3]
  Population Apoptotic (%): 72% and 74%
  Population Fragmented Nuclei (%): 15% and 9%
  Population Healthy Nuclei (%): 62% and 67%
  Population Hoechst High Intensity Objects (%): 27% and 26%
  Population Membrane Permeable-Phenotype (%): 0%
  Population Mitochondria Different-Phenotype (%): 85% and 89%
  Population Mitotic Cells (%): 27% and 25%
  Population Normal (%): 72% and 73%
  Population Pyknosed Nuclei (%): 22% and 23%
  Population Tubulin-Different-Phenotype (%): 74% and 70%
  Total Cell Count: 222 and 207
[4]
  Population Apoptotic (%): 74% and 88%
  Population Fragmented Nuclei (%): 19% and 10%
  Population Healthy Nuclei (%): 55% and 68%
  Population Hoechst High Intensity Objects (%): 49% and 34%
  Population Membrane Permeable-Phenotype (%): 0%
  Population Mitochondria Different-Phenotype (%): 96% and 98%
  Population Mitotic Cells (%): 25% and 11%
  Population Normal (%): 50% and 65%
  Population Pyknosed Nuclei (%): 24% and 20%
  Population Tubulin-Different-Phenotype (%): 52% and 77%
  Total Cell Count: 314 and 197
[5]
  Population Apoptotic (%): 67% and 81%
  Population Fragmented Nuclei (%): 16% and 6%
  Population Healthy Nuclei (%): 59% and 65%
  Population Hoechst High Intensity Objects (%): 30% and 26%
  Population Membrane Permeable-Phenotype (%): 0%
  Population Mitochondria Different-Phenotype (%): 79% and 95%
  Population Mitotic Cells (%): 32% and 18%
  Population Normal (%): 69% and 73%
  Population Pyknosed Nuclei (%): 23% and 27%
  Population Tubulin-Different-Phenotype (%): 71% and 74%
  Total Cell Count: 239 and 184
[6]
  Population Apoptotic (%): 55% and 80%
  Population Fragmented Nuclei (%): 62% and 47%
  Population Healthy Nuclei (%): 14% and 30%
  Population Hoechst High Intensity Objects (%): 67% and 58%
  Population Membrane Permeable-Phenotype (%): 0%
  Population Mitochondria Different-Phenotype (%): 100% and 94%
  Population Mitotic Cells (%): 44% and 20%
  Population Normal (%): 32% and 41%
  Population Pyknosed Nuclei (%): 23% and 21%
  Population Tubulin-Different-Phenotype (%): 23% and 57%
  Total Cell Count: 361 and 277
